In ChEMBL document CHEMBL5331128, “Alicyclic Ring Size Variation of 4-Phenyl-2-naphthoic Acid Derivatives as P2Y14 Receptor Antagonists” (J Med Chem, 2023):
One block for each molecule: values may come before it. Active and inactive are the calls of the source.

Legend:
Mus musculus [1] = test: Antiallodynic activity in CCI surgery neuropathic pain Hsd:ICR mouse model assessed as reversal of mechano-allodynia by measuring paw withdrawal threshold at 10 micromol/kg,ip and measured upto 5 days by von frey test; assay type: functional, organism-based; conditions: dose 10.0 µmol/kg, time <= 5.0 day
Method in brief: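 CCI neuropathic pain in adult male Hsd:ICR (CD-1) mice (20–30 g). Single i.p. injection on day 7 after sciatic nerve constriction, at peak pain. Vehicle 10% (Kolliphor HS 15:DMSO 5:95) in saline, 0.2 mL. Paw withdrawal threshold by von Frey filaments on ipsilateral and contralateral hindpaws. Mean ± SD; two-way ANOVA with Dunnett's test versus day 0 and day 7.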

Mus musculus [2] = test: Antiallodynic activity in CCI surgery neuropathic pain Hsd:ICR mouse model assessed as reversal of mechano-allodynia by measuring paw withdrawal threshold at 10 micromol/kg,po and measured upto 6 hrs by von frey test; assay type: functional, organism-based; conditions: dose 10.0 µmol/kg
Method in brief: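 CCI neuropathic pain in adult male CD-1 mice. Single oral gavage dose of 10 μmol/kg on day 7 post-surgery. Vehicle 5% DMSO + 10% (Kolliphor HS 15:DMSO 5:95) in 0.5% methylcellulose, 0.2 mL. Von Frey paw withdrawal threshold on both hindpaws. Mean ± SD; two-way ANOVA with Dunnett's test.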

Mus musculus [3] = test: Anti-asthmatic activity against OVA/Aspergillus-sensitized protease-mediated C57BL/6J mouse model allergic asthma assessed as reduction in neutrophils in BAL fluid at 10 mg/kg,ip followed by 0.5 hrs OVA challenge and measured after 48 hrs; assay type: functional, organism-based; conditions: time 48.5 hrs
Mus musculus [4] = test: Anti-asthmatic activity against OVA/Aspergillus-sensitized protease-mediated C57BL/6J mouse model allergic asthma assessed as reduction in macrophages in BAL fluid at 10 mg/kg,ip followed by 0.5 hrs OVA challenge and measured after 48 hrs; assay type: functional, organism-based; conditions: time 48.5 hrs
Mus musculus [5] = test: Anti-asthmatic activity against OVA/Aspergillus-sensitized protease-mediated C57BL/6J mouse model allergic asthma assessed as reduction in airway eosinophilia in BAL fluid at 10 mg/kg,ip followed by 0.5 hrs OVA challenge and measured after 48 hrs; assay type: functional, organism-based; conditions: time 48.5 hrs
Mus musculus [6] = test: Anti-asthmatic activity against OVA/Aspergillus-sensitized protease-mediated C57BL/6J mouse model allergic asthma assessed as reduction in lymphocytes in BAL fluid at 10 mg/kg,ip followed by 0.5 hrs OVA challenge and measured after 48 hrs; assay type: functional, organism-based; conditions: time 48.5 hrs
[7] = Lipophilicity, log D of compound at pH 7.4 incubated for 20 hrs by HPLC analysis; assay type: physicochemical; conditions: buffer
[8] = target: 5-hydroxytryptamine receptor 1B (Homo sapiens, UniProt P28222); test: Displacement of [3H]-5-CT from human 5-HT1B receptor assessed as inhibition constant by radioligand displacement assay
5-hydroxytryptamine receptor 1B, sequence (P28222 whole entry): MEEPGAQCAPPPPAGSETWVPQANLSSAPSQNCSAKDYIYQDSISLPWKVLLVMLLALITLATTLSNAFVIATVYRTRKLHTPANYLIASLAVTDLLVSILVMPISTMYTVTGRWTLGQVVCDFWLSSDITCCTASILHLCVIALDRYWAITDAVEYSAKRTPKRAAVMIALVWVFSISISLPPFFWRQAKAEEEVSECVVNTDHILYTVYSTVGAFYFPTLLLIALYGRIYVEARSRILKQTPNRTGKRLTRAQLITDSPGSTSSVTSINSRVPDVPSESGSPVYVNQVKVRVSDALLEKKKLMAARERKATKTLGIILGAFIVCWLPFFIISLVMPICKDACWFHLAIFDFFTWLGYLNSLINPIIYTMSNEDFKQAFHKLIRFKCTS

P2Y purinoceptor 14 [9] = target: T1, P2Y purinoceptor 14 (Homo sapiens, UniProt Q15391); test: Displacement of fluorescent tracer 4-(4-(1-(4-(1-(6-(3-carboxylato-4-(3-iminio-3H-xanthen-9-yl)benzamido)hexyl)-4,5-dihydro-1H-pyrrol-3-yl)butyl)piperidin-1-ium-4-yl)phenyl)-7-(4-(trifluoromethyl)phenyl)-2-naphthoate from human P2Y14R stably expressed in CHO cells assessed as inhibition constant by flow cytometry; assay type: cell-based
T1 sequence (Q15391 whole entry): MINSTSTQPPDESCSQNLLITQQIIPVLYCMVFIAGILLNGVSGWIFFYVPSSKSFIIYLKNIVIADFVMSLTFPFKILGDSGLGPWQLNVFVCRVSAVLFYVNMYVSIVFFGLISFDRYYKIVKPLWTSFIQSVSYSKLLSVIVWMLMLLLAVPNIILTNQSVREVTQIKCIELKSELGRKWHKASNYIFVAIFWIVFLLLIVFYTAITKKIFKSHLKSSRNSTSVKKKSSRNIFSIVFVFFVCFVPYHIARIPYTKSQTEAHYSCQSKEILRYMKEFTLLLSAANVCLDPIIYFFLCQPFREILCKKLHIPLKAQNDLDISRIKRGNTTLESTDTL
Method in brief: (§1)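 Whole-cell competitive binding: CHO cells expressing hP2Y14R (or HEK-293 cells expressing mP2Y14R) incubated with AlexaFluor488-labelled antagonist tracer at 20 nM.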

[10] = target: T2, Muscarinic acetylcholine receptor M5 (Homo sapiens, UniProt P08912); test: Displacement of […] from human muscarinic M5 receptor assessed as inhibition constant by radioligand displacement assay
T2 sequence (P08912 whole entry): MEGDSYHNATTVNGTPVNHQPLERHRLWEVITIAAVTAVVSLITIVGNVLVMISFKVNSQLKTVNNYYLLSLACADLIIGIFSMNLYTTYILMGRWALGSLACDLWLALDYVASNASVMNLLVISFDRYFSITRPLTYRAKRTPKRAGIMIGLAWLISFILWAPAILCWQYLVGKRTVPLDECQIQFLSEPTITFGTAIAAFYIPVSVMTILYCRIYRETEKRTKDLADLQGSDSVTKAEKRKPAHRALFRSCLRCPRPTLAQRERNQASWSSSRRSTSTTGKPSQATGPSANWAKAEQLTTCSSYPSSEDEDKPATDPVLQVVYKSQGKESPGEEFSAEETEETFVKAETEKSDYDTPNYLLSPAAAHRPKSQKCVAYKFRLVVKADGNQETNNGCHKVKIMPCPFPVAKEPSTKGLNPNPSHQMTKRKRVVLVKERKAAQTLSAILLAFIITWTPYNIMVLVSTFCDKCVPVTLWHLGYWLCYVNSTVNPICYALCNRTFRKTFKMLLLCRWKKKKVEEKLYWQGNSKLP

[11] = target: T3, Alpha-1B adrenergic receptor (Homo sapiens, UniProt P35368); test: Displacement of [3H]-Prazosin from human adrenergic alpha1B receptor assessed as inhibition constant by radioligand displacement assay
T3 sequence (P35368 whole entry): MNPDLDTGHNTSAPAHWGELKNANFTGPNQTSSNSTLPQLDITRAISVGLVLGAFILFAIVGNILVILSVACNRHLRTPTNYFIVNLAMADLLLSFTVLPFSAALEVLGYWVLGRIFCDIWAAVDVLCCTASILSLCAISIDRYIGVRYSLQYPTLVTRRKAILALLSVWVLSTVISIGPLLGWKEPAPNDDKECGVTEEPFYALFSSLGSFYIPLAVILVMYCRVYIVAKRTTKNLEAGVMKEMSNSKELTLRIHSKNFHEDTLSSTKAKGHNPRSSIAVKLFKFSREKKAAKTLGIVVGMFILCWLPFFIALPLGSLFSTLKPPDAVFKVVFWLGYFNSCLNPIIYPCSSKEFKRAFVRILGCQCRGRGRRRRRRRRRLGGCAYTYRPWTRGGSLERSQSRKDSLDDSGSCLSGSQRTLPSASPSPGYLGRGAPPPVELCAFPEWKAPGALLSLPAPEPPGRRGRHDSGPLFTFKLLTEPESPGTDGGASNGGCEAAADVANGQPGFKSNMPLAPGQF

Histamine H1 receptor = Histamine H1 receptor (Homo sapiens, UniProt P35367); test: Displacement of [3H]-Pyrilamine from human histamine H1 receptor assessed as inhibition constant by radioligand displacement assay
Histamine H1 receptor, sequence (P35367 whole entry): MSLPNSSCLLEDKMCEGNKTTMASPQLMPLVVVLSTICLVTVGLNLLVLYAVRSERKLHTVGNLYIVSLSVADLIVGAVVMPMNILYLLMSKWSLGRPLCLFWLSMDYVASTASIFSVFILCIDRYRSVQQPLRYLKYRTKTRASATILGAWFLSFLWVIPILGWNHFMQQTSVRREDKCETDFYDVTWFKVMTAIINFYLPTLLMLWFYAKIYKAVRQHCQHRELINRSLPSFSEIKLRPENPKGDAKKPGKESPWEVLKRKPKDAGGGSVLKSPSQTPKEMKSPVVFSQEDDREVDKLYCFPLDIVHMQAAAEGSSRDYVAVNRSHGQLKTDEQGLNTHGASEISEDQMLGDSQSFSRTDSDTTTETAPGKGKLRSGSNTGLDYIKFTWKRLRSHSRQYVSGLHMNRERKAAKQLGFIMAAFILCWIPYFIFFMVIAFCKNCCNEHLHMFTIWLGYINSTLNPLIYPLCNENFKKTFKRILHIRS

[12] = target: Beta-3 adrenergic receptor (Homo sapiens, UniProt P13945); test: Displacement of [125I]-Pindolol from human adrenergic beta3 receptor assessed as inhibition constant by radioligand displacement assay
Beta-3 adrenergic receptor, sequence (P13945 whole entry): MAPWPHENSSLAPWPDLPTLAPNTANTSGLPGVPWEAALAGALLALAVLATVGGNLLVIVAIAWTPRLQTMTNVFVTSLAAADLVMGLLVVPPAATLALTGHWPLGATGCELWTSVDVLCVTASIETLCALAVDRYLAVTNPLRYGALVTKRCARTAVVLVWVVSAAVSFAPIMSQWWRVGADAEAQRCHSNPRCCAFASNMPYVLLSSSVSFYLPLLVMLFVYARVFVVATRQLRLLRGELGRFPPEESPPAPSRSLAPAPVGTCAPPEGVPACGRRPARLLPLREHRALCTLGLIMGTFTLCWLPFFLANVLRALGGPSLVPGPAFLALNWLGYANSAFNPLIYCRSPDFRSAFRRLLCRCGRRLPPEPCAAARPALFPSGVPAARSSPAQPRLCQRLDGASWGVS

P2Y purinoceptor 14 [13] = target: T4, P2Y purinoceptor 14 (Mus musculus, UniProt Q9ESG6); test: Displacement of fluorescent tracer 4-(4-(1-(4-(1-(6-(3-carboxylato-4-(3-iminio-3H-xanthen-9-yl)benzamido)hexyl)-4,5-dihydro-1H-pyrrol-3-yl)butyl)piperidin-1-ium-4-yl)phenyl)-7-(4-(trifluoromethyl)phenyl)-2-naphthoate from mouse P2Y14R stably expressed in human HEK293 cells by flow cytometry; assay type: cell-based
T4 sequence (Q9ESG6 whole entry): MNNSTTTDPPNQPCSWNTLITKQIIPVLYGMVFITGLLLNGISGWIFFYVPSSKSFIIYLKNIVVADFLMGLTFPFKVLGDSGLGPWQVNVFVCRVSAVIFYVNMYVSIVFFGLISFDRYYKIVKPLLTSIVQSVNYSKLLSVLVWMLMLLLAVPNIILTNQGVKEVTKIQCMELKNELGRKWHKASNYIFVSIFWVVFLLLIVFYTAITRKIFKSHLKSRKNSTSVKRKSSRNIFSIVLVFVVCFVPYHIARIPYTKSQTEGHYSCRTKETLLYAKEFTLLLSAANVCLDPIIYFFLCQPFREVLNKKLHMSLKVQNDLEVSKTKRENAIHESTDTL
Method in brief: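 Whole-cell competitive binding: CHO cells expressing hP2Y14R (or HEK-293 cells expressing mP2Y14R) incubated with AlexaFluor488-labelled antagonist tracer at 20 nM. […] Ki derived by dividing IC50 by 1.72.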

[14] = Selectivity ratio, ratio of IC50 for displacement of fluorescent tracer 4-(4-(1-(4-(1-(6-(3-carboxylato-4-(3-iminio-3H-xanthen-9-yl)benzamido)hexyl)-4,5-dihydro-1H-pyrrol-3-yl)butyl)piperidin-1-ium-4-yl)phenyl)-7-(4-(trifluoromethyl)phenyl)-2-naphthoate from mouse P2Y14R stably expressed in human HEK293 cells to IC50 for displacement of fluorescent tracer 4-(4-(1-(4-(1-(6-(3-carboxylato-4-(3-iminio-3H-xanthen-9-yl)benzamido)hexyl)-4,5-dihydro-1H-pyrrol-3-yl)butyl)piperidin-1-ium-4-yl)phenyl)-7-(4-(trifluoromethyl)phenyl)-2-naphthoate from human P2Y14R stably expressed in CHO cells; assay type: cell-based
[15] = target: Sigma intracellular receptor 2 (Homo sapiens, UniProt Q5BJF2); test: Displacement of [3H]-DTG from human sigma 2 receptor assessed as inhibition constant by radioligand displacement assay
Sigma intracellular receptor 2, sequence (Q5BJF2 whole entry): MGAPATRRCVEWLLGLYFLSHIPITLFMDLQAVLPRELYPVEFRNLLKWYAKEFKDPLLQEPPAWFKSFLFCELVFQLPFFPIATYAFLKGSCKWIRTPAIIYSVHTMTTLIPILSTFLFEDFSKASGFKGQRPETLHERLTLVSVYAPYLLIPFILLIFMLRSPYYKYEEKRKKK

P2Y purinoceptor 14 [16] = target: T1, P2Y purinoceptor 14; test: Displacement of fluorescent tracer 4-(4-(1-(4-(1-(6-(3-carboxylato-4-(3-iminio-3H-xanthen-9-yl)benzamido)hexyl)-4,5-dihydro-1H-pyrrol-3-yl)butyl)piperidin-1-ium-4-yl)phenyl)-7-(4-(trifluoromethyl)phenyl)-2-naphthoate from human P2Y14R stably expressed in CHO cells by flow cytometry; assay type: cell-based; method in brief: as §1

SMILES: CCOC(=O)N1C[C@H]2C[C@@H]1C[C@@H]2c1ccc(-c2cc(C(=O)OCC(=O)N(C)C)cc3cc(-c4ccc(C(F)(F)F)cc4)ccc23)cc1
- Activity (Mus musculus [1]): Active
- Activity (Mus musculus [2]): Active

SMILES: CCOC(=O)N1C[C@H]2C[C@@H](C1)[C@@]2(O)c1ccc(-c2cc(C(=O)OCC(=O)N(C)C)cc3cc(-c4ccc(C(F)(F)F)cc4)ccc23)cc1
- Activity (Mus musculus [3]): inactive
- Activity (Mus musculus [4]): inactive
- Activity (Mus musculus [5]): inactive
- Activity (Mus musculus [1]): Active
- Activity (Mus musculus [2]): Active
- Activity (Mus musculus [6]): inactive

SMILES: O=C(O)c1cc(-c2ccc(C3=CC4(CNC4)C3)cc2)c2ccc(-c3ccc(C(F)(F)F)cc3)cc2c1
- logD at 20 h [7]: 1.9
- Ki [8]: 6700 nM
- Ki (P2Y purinoceptor 14 [9]): 5.63 nM
- Ki [10]: 5000 nM
- Ki [11]: 7300 nM
- Ki (Histamine H1 receptor): 5600 nM
- Ki [12]: 6800 nM
- IC50 (P2Y purinoceptor 14 [13]): 15.9 nM
- Ratio IC50 [14]: 1.64
- Ki [15]: 2200 nM

- logD at 20 h [7]: 1.6
SMILES: O=C(O)c1cc(-c2ccc(C3CCNC3)cc2)c2ccc(-c3ccc(C(F)(F)F)cc3)cc2c1 (racemic)

- logD at 20 h [7]: 1.4
- Ki (P2Y purinoceptor 14 [9]): 38.3 nM
SMILES: O=C(O)c1cc(-c2ccc(C3CNC3)cc2)c2ccc(-c3ccc(C(F)(F)F)cc3)cc2c1

- Ki (P2Y purinoceptor 14 [9]): 1030 nM
SMILES: O=C(O)c1cc(-c2ccc(C3(O)CCCNCCC3)cc2)c2ccc(-c3ccc(C(F)(F)F)cc3)cc2c1

SMILES: CCOC(=O)N1C[C@H]2C[C@@H](C1)[C@@]2(O)c1ccc(-c2cc(C(=O)O)cc3cc(-c4ccc(C(F)(F)F)cc4)ccc23)cc1
- Ki (P2Y purinoceptor 14 [9]): 47.4 nM
- IC50 (P2Y purinoceptor 14 [16]): 81.6 nM

SMILES: O=C(O)c1cc(-c2ccc(C3=C[C@H]4CNC[C@@H]4C3)cc2)c2ccc(-c3ccc(C(F)(F)F)cc3)cc2c1 (racemic)
- logD at 20 h [7]: 2.2
- Ki (P2Y purinoceptor 14 [9]): 9.65 nM
- IC50 (P2Y purinoceptor 14 [13]): 5.57 nM
- Ratio IC50 [14]: 0.336

- logD at 20 h [7]: 2.4
- Ki (P2Y purinoceptor 14 [9]): 18.6 nM
SMILES: O=C(O)c1cc(-c2ccc(C3C[C@H]4CNC[C@@H]4C3)cc2)c2ccc(-c3ccc(C(F)(F)F)cc3)cc2c1 (racemic)
